Screens deposited in PubChem BioAssay by several laboratories.
SDO1 yeast rescue – compounds rescuing growth of sdo1-depleted yeast, bone marrow failure model. S. cerevisiae sdo1-depleted JHY4D growth rescue, OD600 30 h; active compounds read high; pdr5 snq2 efflux-pump mutant strain. z-score at 10 µM. 0.21% of 140,000 active. AID 817;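 active = z-score above 3 at both the 24 hr and the 30 hr optical density reads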
Yeast growth inh – chemicals that inhibit yeast BB579 growth in restrictive medium (lifespan-shortening candidates) | 0.51% of 140,000 active | S. cerevisiae BB579 growth, OD615, 48 h | inhibition, % at 10 µM;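 active = inhibition above a set limit, 3 SD over the mean compound inhibition, cut at about 44% in these data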
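test system = yeast BB579 (DeaD) | buffer or medium = restrictive CSMM-D medium | doses = single compound dose of 10 µM, 0.25% DMSO final | times = 4 h preincubation and 48 h exposure at 30 °C | technique = culture absorbance at 615 nm | benchmarks = amphotericin B 10 µg/mL, positive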
Yeast life ext – extends the lifespan of yeast | S. cerevisiae growth with nicotinamide, OD615; deaD strain in restrictive glucose medium | inhibition of the nicotinamide effect, % at 10 µM | 0.68% of 130,000 active;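 active = inhibition above a set limit, placed 3 SD over the median of all compounds, cut at about 26% in these data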
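Buffer or medium: CSMM-D glucose medium, restrictive; test system: modified budding yeast, DeaD strain; compound: single dose 10 µM compound, 0.25% DMSO; schedule: culture preincubation 4 h, compound exposure 48 h, both 30 °C; detection: optical density (absorbance) at 615 nm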
Efa HMGR inh – E. faecalis class II HMG-CoA reductase inhibition. 0.41% of 190,000 active. purified E. faecalis HMGR, NADPH absorbance 340 nm kinetic. inhibition, % at 10 µM;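 active = inhibition above a set limit, the median over all tested compounds plus 3 SD, cut at about 9.5% in these data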;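 note: enzyme runs in reverse so mevalonate oxidation gives rising NADPH absorbance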
Numbers stand for hits. Rows were chosen to be rich in hits. Some 1.3% of all compounds tested hit in one or more screens of this group.

Results for COC(c1ccccc1)c1nnc(CCC(=O)NCCC(C)C)o1 (centres undefined) ?
Efa HMGR inh: 16

Results for Cc1ccc(S(=O)(=O)C(C#N)c2nc3ccccc3nc2N2CCCC2)cc1 (centres undefined) ?
SDO1 yeast rescue: inactive; Yeast growth inh: inactive; Yeast life ext: 72; Efa HMGR inh: inactive

How did O=[N+]([O-])c1cc2oc3c(c2c(C=NCc2ccncc2)c1O)CCCC3 do in these assays?
SDO1 yeast rescue: inactive; Yeast growth inh: inactive; Yeast life ext: 67; Efa HMGR inh: inactive

What do the screens show for `COc1ccc(CCNC2=CC(=O)N(c3ccc(F)cc3)C2=O)cc1`?
Efa HMGR inh: 14

What do the screens show for `CCOC(=O)c1sc(NC(=O)CSc2nccc(C)n2)nc1C`?
Efa HMGR inh: 19

Results for Cc1onc(-c2ccccc2)c1C(=O)NC(=S)NNC(=O)c1ccc(O)cc1O ?
SDO1 yeast rescue: inactive; Yeast growth inh: 80; Yeast life ext: inactive; Efa HMGR inh: inactive

Results for CCCCCCCCC/C(=N\O)c1ccccn1 ?
SDO1 yeast rescue: inactive; Yeast growth inh: 100; Yeast life ext: inactive; Efa HMGR inh: inactive

How did CCc1nc2ccccc2n1CC(O)COCC1CC=CCC1 (centres undefined) do in these assays?
Efa HMGR inh: inactive

What do the screens show for `CCCNCC1C(Oc2ccc(Cl)cc2)C(=O)N1c1ccccc1C` (centres undefined)?
SDO1 yeast rescue: inactive; Yeast growth inh: inactive; Yeast life ext: inactive; Efa HMGR inh: inactive

Results for Cc1ccc(/C=C/C(=O)c2ccccc(=O)c2O)c(C)c1 ?
SDO1 yeast rescue: inactive; Yeast growth inh: 99; Yeast life ext: inactive; Efa HMGR inh: inactive

Results for CC(C)(C)c1cc(CN2CCN(CCO)CC2)cc(C(C)(C)C)c1O ?
SDO1 yeast rescue: inactive; Yeast growth inh: inactive; Yeast life ext: 32; Efa HMGR inh: inactive

How did COc1cc(OC)cc(-c2nnc(SCC(=O)N3CCCCC3)o2)c1 do in these assays?
SDO1 yeast rescue: inactive; Yeast growth inh: inactive; Yeast life ext: inactive; Efa HMGR inh: inactive

Results for COc1ccc(C(=O)NC(=S)NCc2ccc(-c3nc4ccccc4o3)cc2)cc1OC ?
SDO1 yeast rescue: inactive; Yeast growth inh: inactive; Yeast life ext: inactive; Efa HMGR inh: inactive

Results for COc1cccc(NC(=O)Nc2cccnc2)c1 ?
Efa HMGR inh: inactive

How did CCOC(=O)c1sc(N/N=C/c2ccccc2)nc1C do in these assays?
SDO1 yeast rescue: inactive; Yeast growth inh: inactive; Yeast life ext: inactive; Efa HMGR inh: 9.9

What do the screens show for `CCN(CC)c1ccc(-c2n[nH]c(=S)n2-c2ccccc2)cc1`?
Efa HMGR inh: inactive

What do the screens show for `N/C(Cc1ccc(Cl)cc1Cl)=N\OC(=O)c1cccs1`?
SDO1 yeast rescue: inactive; Yeast growth inh: 100; Yeast life ext: inactive; Efa HMGR inh: inactive

How did CCN(CC)C(=O)CSc1nc2cc3c(cc2c(=O)n1Cc1ccc(OC)cc1)OCO3 do in these assays?
Efa HMGR inh: inactive

How did Cc1cccc(C)c1NC(=O)Cn1nnnc1N do in these assays?
Efa HMGR inh: 13

What do the screens show for `Cc1ccc(NC(=O)CCn2nc([N+](=O)[O-])cc2C)nc1`?
SDO1 yeast rescue: inactive; Yeast growth inh: inactive; Yeast life ext: 27; Efa HMGR inh: inactive

Results for CC1(C)CC(=O)C(C(c2cccc([N+](=O)[O-])c2)C2C(=O)CC(C)(C)CC2=O)C(=O)C1 ?
SDO1 yeast rescue: inactive; Yeast growth inh: inactive; Yeast life ext: 27; Efa HMGR inh: inactive

How did COC(=O)c1ccc(CSc2nnc(NC(=O)C3CC(=O)N(Cc4ccc(C)cc4)C3)s2)cc1 (centres undefined) do in these assays?
SDO1 yeast rescue: inactive; Yeast growth inh: inactive; Yeast life ext: inactive; Efa HMGR inh: inactive

What do the screens show for `O=C(N/N=C/c1cc(Br)cc(Br)c1O)c1cccc(N2CCCC2=O)c1`?
Efa HMGR inh: 14

Results for Cc1ccc(Cn2nnc3c(=O)n(CC(=O)NCc4ccco4)cnc32)cc1 ?
SDO1 yeast rescue: inactive; Yeast growth inh: inactive; Efa HMGR inh: 20

How did O=C(/C=C/c1ccccc1Cl)c1cccnc1 do in these assays?
SDO1 yeast rescue: inactive; Yeast growth inh: inactive; Yeast life ext: inactive; Efa HMGR inh: inactive

What do the screens show for `COc1ccc(NC(=O)NC23CC4(C)CC(C)(CC(C)(C4)C2)C3)cc1`?
SDO1 yeast rescue: inactive; Yeast growth inh: inactive; Yeast life ext: inactive; Efa HMGR inh: inactive

How did O=C1NC(=O)C2(COC(c3cccc([N+](=O)[O-])c3)OC2)S1 (centres undefined) do in these assays?
Efa HMGR inh: inactive

Results for COC1(OC)N=C(N)C2(C#N)C(c3ccc(C)cc3)C12C#N (centres undefined) ?
SDO1 yeast rescue: inactive; Yeast growth inh: inactive; Yeast life ext: inactive; Efa HMGR inh: inactive

What do the screens show for `Cc1cc([N+](=O)[O-])nn1CC(=O)Nc1ccc(F)cc1`?
Efa HMGR inh: 11

Results for Fc1ccccc1Nc1nc(Cl)nc(Cl)n1 ?
Efa HMGR inh: 11

What do the screens show for `Cc1ccc(Cn2nnnc2CN2CCC(NC(=O)C(C)(C)C)CC2)cc1`?
Efa HMGR inh: inactive

Results for CCc1ccc(S(=O)(=O)NCc2csc(-c3ccccc3)n2)s1 ?
SDO1 yeast rescue: inactive; Yeast growth inh: inactive; Yeast life ext: inactive; Efa HMGR inh: inactive

What do the screens show for `CCC(C)(C(=O)NC1CCCCC1)N(C(=O)CNC(=O)c1ccccc1)c1c(C)n(C)n(-c2ccccc2)c1=O` (centres undefined)?
Efa HMGR inh: inactive

How did COc1ccc(CCNC(=O)CSc2nnc(Cc3cccn3C)n2C)cc1OC do in these assays?
Efa HMGR inh: inactive

How did Cc1ccc(C(=O)OCC(=O)NC2CCCCC2)s1 do in these assays?
Efa HMGR inh: inactive

What do the screens show for `C=CCn1c(Oc2ccccc2)nc2c1c(=O)n(C)c(=O)n2C`?
Efa HMGR inh: 16

What do the screens show for `COC1(OC)N=C(NC(=O)Nc2ccccc2)C2(C#N)C(c3ccccc3)C12C#N` (centres undefined)?
SDO1 yeast rescue: inactive; Yeast growth inh: inactive; Yeast life ext: inactive; Efa HMGR inh: 14

Results for Cc1ccc(NC(=O)Nc2nc(-c3ccc(C)s3)cs2)cc1 ?
SDO1 yeast rescue: inactive; Yeast growth inh: inactive; Yeast life ext: 87; Efa HMGR inh: inactive

Results for Cc1ccc(Nc2nc(/N=C/NO)n[nH]2)cc1C ?
Efa HMGR inh: inactive

How did COc1ccc2c(c1)c1nnc(SC)nc1n2C do in these assays?
SDO1 yeast rescue: inactive; Yeast growth inh: 90; Yeast life ext: inactive; Efa HMGR inh: inactive

What do the screens show for `Cc1cccn2cc(COc3ccc(-c4ccccc4)cc3)nc12`?
Efa HMGR inh: inactive

Results for CC1CCN(c2nc3ccccc3nc2C(C#N)C(=O)OC2CCCCC2)CC1 (centres undefined) ?
SDO1 yeast rescue: inactive; Yeast growth inh: inactive; Yeast life ext: inactive; Efa HMGR inh: inactive

Results for CC1CCCN(c2nc3ccccc3nc2C(C#N)C(=O)OC2CCCCC2)C1 (centres undefined) ?
SDO1 yeast rescue: inactive; Yeast growth inh: inactive; Yeast life ext: 64; Efa HMGR inh: inactive

How did CCCc1ccc(Oc2cn[nH]c2-c2ccc(O)c(C)c2O)cc1 do in these assays?
SDO1 yeast rescue: inactive; Yeast growth inh: 100; Yeast life ext: inactive; Efa HMGR inh: inactive

Results for Cc1cc(-c2ccc(Br)cc2)n[nH]1 ?
Efa HMGR inh: inactive
